Values after ≈ are worked out from the molar mass of the structure shown.
Tests used:
[1] = Apparent oral clearance in healthy human at 20 mg, po administered as single ascending doses as solution during 10 hrs overnight fasting state; format: ADME, organism-based; details: in vivo
Summary of the method: (§1)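 Single ascending oral doses in healthy Caucasian men, given fasted (10-h overnight) with 240 ml water: 10, 20, 30 or 40 mg as oral solution, or 80 mg as IR tablets. Parent plasma levels by LC/MS-MS over 0.25–14 h. Noncompartmental analysis: kel by terminal-phase least-squares regression, AUC extrapolated to infinity, CL/F = dose/AUC, V/F = CL/F÷kel.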

[2] = Cmax in healthy human plasma at 20 mg, po administered as single ascending doses as solution during 10 hrs overnight fasting state; format: ADME, organism-based; design: dose 20 mg, route oral
Summary of the method: (§2)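 Healthy Caucasian male volunteers, single oral dose with 240 ml water after a 10-h overnight fast. Heparinised venous blood was drawn predose and at 0.25–14 h. Plasma was stored frozen. Parent drug and metabolites M1–M3 were measured by LC/MS-MS (MRM, deuterated internal standard). Noncompartmental analysis gave Cmax observed, t1/2 = 0.693/kel (terminal regression) and MRT = AUMC/AUC. Values are geometric means.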

[3] = Apparent volume of distribution with respect to the bioavailability in healthy human at 10 mg, po administered as single ascending doses as solution during 10 hrs overnight fasting state; format: ADME, organism-based; details: in vivo, read-out: Vc/F; summary of the method: as §1
[4] = AUC in healthy human plasma at 10 mg, po administered as single ascending doses as solution during 10 hrs overnight fasting state; format: ADME, organism-based; design: dose 10 mg, time < 10 hr, route oral; summary of the method: as §1
[5] = Mean residence time in healthy human at 30 mg, po administered as single ascending doses as solution during 10 hrs overnight fasting state; format: ADME, organism-based; details: in vivo; summary of the method: as §2
[6] = Apparent oral clearance in healthy human at 40 mg, po administered as two 20 mg immediate release tablets daily for 3 days during 10 hrs overnight fasting state measured after 3 day; format: ADME, organism-based; details: in vivo
Summary of the method: (§3)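 Healthy Caucasian males took 40 mg (2×20-mg IR tablets) or 80 mg (4 tablets) orally daily for 3 days after a 10-h fast. Plasma parent drug was measured by LC/MS-MS from predose to 14 h after the first and third doses. Noncompartmental analysis: AUC by log-linear trapezoid extrapolated via kel, CL/F = dose/AUC, V/F = CL/F÷kel, geometric means.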

[7] = AUC in healthy human plasma at 40 mg, po administered as single ascending doses as solution during 10 hrs overnight fasting state; format: ADME, organism-based; design: time < 10 hr, dose 40 mg, route oral; summary of the method: as §1
[8] = Tmax in healthy human plasma at 80 mg, po administered as single immediate release tablets during 10 hrs overnight fasting state; format: ADME, organism-based
Summary of the method: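 Healthy Caucasian male volunteers (n=6 active, 2 placebo, randomized), single 80 mg dose as four 20-mg tablets with 240 ml water after 10-h fast. Venous lithium-heparin plasma sampled predose and 0.25–14 h; analysed by LC/MS-MS (MRM, deuterated internal standard). Noncompartmental analysis; Tmax observed directly; MRT = AUMC/AUC with extrapolation to infinity via kel.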

Homo sapiens [9] = assay: Toxicity in healthy human assessed as occurrence of adverse event at 40 mg, po administered daily for 3 days as two 20-mg immediate-release tablets during 10 hrs overnight fasting state; format: organism-based; details: in vivo
Summary of the method: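 3-day daily oral tablet dosing in healthy Caucasian men (8 active, 4 placebo per dose). Adverse events were collected by open questioning and spontaneous report. Severity was graded mild (daily activities unaffected), moderate (some interference) or severe (activities not completed).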

[10] = Apparent volume of distribution with respect to the bioavailability in healthy human at 80 mg, po administered as four 20 mg immediate release tablets daily for 3 days during 10 hrs overnight fasting state measured after 1 day; format: ADME, organism-based; details: in vivo, read-out: Vc/F; summary of the method: as §3
Plasma [11] = assay: (§4) Ratio of Ratio of AUC (0 to infinity) in healthy human plasma at 40 mg, po administered as two 20 mg immediate release tablets daily for 3 days during 10 hrs overnight fasting state measured after 1 day to Ratio of AUC (0 to infinity) in healthy human plasma at 40 mg, po administered as two 20 mg immediate release tablets daily for 3 days during 10 hrs overnight fasting state measured after 3 day; format: ADME, organism-based; details: in vivo
Summary of the method: (§5)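 Healthy Caucasian men took tablets daily for 3 days with 240 ml water after 10-h fast. Plasma sampled 0.25–14 h after first and last doses, artemisone measured by LC/MS-MS. Accumulation ratio is Cmax or AUC0-∞ after last dose divided by that after first dose. Noncompartmental analysis, geometric means with 95% CI.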

[12] = AUC in healthy human plasma at 40 mg, po administered as two 20 mg immediate release tablets daily for 3 days during 10 hrs overnight fasting state measured after 3 day; format: ADME, organism-based; design: dose 40 mg, time < 10 hr, route oral; summary of the method: as §3
Homo sapiens [13] = assay: Toxicity in healthy human assessed as occurrence of changes in electrocardiogram parameters at 10 to 80 mg, po administered as single ascending doses during 10 hrs overnight fasting state; format: organism-based; details: in vivo
Summary of the method: (§6)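 Healthy Caucasian men received single ascending doses (10–40 mg solution, 80 mg tablets) or 3-day daily tablet courses, all fasting, with randomized placebo controls. Supine blood pressure, heart rate and resting 12-lead ECG were recorded before and after dosing.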

[14] = Cmax in healthy human plasma at 80 mg, po administered as four 20 mg immediate release tablets daily for 3 days during 10 hrs overnight fasting state measured after 1 day; format: ADME, organism-based; design: dose 80 mg, route oral
Summary of the method: (§7)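 Healthy Caucasian males took tablets once daily for 3 days with 240 ml water after a 10-h fast. Heparinised blood was drawn predose and at 0.25–14 h after the first and last doses. Plasma parent drug and metabolites M1–M3 were measured by LC/MS-MS (MRM, deuterated internal standard). Noncompartmental analysis gave Cmax observed, t1/2 = 0.693/kel and MRT = AUMC/AUC. Values are geometric means.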

[15] = Apparent volume of distribution with respect to the bioavailability in healthy human at 20 mg, po administered as single ascending doses as solution during 10 hrs overnight fasting state; format: ADME, organism-based; details: in vivo, read-out: Vc/F; summary of the method: as §1
[16] = Half life in healthy human plasma at 30 mg, po administered as single ascending doses as solution during 10 hrs overnight fasting state; format: ADME, organism-based; summary of the method: as §2
Plasma [17] = assay: as §4, with “Ratio” for “Ratio of Ratio”, “80” for “40”, “four” for “two”, “to” for “to Ratio of”; format: ADME, organism-based; details: in vivo; summary of the method: as §5
[18] = Cmax in healthy human plasma at 80 mg, po administered as four 20 mg immediate release tablets daily for 3 days during 10 hrs overnight fasting state measured after 3 day; format: ADME, organism-based; design: dose 80 mg, route oral; summary of the method: as §7
[19] = Half life in healthy human plasma at 40 mg, po administered as two 20 mg immediate release tablets daily for 3 days during 10 hrs overnight fasting state measured after 1 day; format: ADME, organism-based; summary of the method: as §7
Plasmodium falciparum = assay: Antimalarial activity against Plasmodium falciparum TM90-C2A in human plasma assessed as inhibition of hypoxanthine uptake by intraerythrocytic malaria parasites by hypoxanthine incorporation assay; format: functional, organism-based
Summary of the method: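 K1 or TM90-C2A parasites were sorbitol-synchronized and cultured in RPMI 1640. Drug was diluted in drug-free human serum (0.04–40 ng/ml) or subject plasma was diluted twofold (8–8,192). Parasites were added at 2% hematocrit, 1% parasitemia (>95% rings), and [3H]hypoxanthine uptake was measured over 48 h. IC50 or ID50 came from concentration or dilution-response curves. Equivalent concentration = ID50 × IC50.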

Homo sapiens [20] = assay: Toxicity in healthy human assessed as occurrence of clinically relevant changes in vital signs at 10 to 80 mg, po administered as single ascending doses during 10 hrs overnight fasting state; format: organism-based; details: in vivo; summary of the method: as §6

What does the source list for `C[C@H]1[C@H](N2CCS(=O)(=O)CC2)O[C@@H]2O[C@@]3(C)CC[C@H]4[C@H](C)CC[C@@H]1[C@@]24OO3` [ARTEMIFONE]?
CL/F [1]: 5080 mL/min; Cmax [2]: 57.3 ng/mL; Vd/F [3]: 8.93 L/kg; AUC at 10 h [4]: 29.5 ng·h/mL; MRT [5]: 2.29 h; CL/F [6]: 3500 mL/min; AUC at 10 h [7]: 118 ng·h/mL; Tmax [8]: 0.875 h; Activity (Homo sapiens [9]): Non-toxic; Vd/F [10]: 13 L/kg; Ratio (Plasma [11]): 104%; AUC at 10 h [12]: 191 ng·h/mL; Activity (Homo sapiens [13]): Non-toxic; Cmax [14]: 155 ng/mL; Vd/F [15]: 19.1 L/kg; half-life [16]: 3.14 h; Ratio (Plasma [17]): 98.3%; Cmax [18]: 130 ng/mL; half-life [19]: 3.36 h; IC50 (Plasmodium falciparum): 0.64 ng/mL (≈ 1.59 nM); Activity (Homo sapiens [20]): Non-toxic

From ChEMBL document CHEMBL1671864, “First assessment in humans of the safety, tolerability, pharmacokinetics, and ex vivo pharmacodynamic antimalarial activity of the new artemisinin derivative artemisone” (Antimicrob Agents Chemother, 2008)
